Data set [1] deals with P388. As to the kind of experiment: Compound was tested for antitumor activity in P-388 lymphocytic leukemia system. The difference in body weight was calculated at 25 mg/kg dose levels per injection. It counts as functional, Mus musculus.
The subject of data set [2] is P388. As to the kind of experiment: (§1) Antitumor activity in P-388 lymphocytic leukemia system at 200 mg/kg dose levels per injection. Type of data set: functional, Mus musculus. In outline:
(§2)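 P-388 leukemia in animals, Q01D×09 schedule: dose given daily for 9 days, in mg/kg per injection. Read-outs are survivors on day 4 (live/total animals), body-weight difference test minus control (g), and % T/C (median lifetime of treated ÷ median lifetime of controls × 100). Some compounds were tested in independent runs at different times.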

Data set [3] relates to P388. Briefly: (§3) Antitumor activity in P-388 lymphocytic leukemia system at 50 mg/kg dose levels per injection. Type of data set: functional, Mus musculus. In outline:
(§4)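 P-388 leukemia in vivo, dosed Q01D×09 (one injection daily for 9 days, mg/kg per injection). Activity is %T/C, the median lifetime of treated animals divided by that of controls, ×100. Live animals on day 4 were counted against the total (survivors day 4). Repeat tests were done independently at different times.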

In data set [4] the test system is P388. Described as §3. Type of data set: functional, Mus musculus. In outline: as §2
The source holds these as a separate data set.

Data set [5] deals with P388. As to the kind of experiment: Compound was tested for antitumor activity in P-388 lymphocytic leukemia system and the difference in body weight was calculated at 400 mg/kg dose levels per injection. It counts as functional, Mus musculus.
The test system of data set [6] is P388. As to the kind of experiment: (§5) Antitumor activity in P-388 lymphocytic leukemia system at 100 mg/kg dose levels per injection. Type of data set: functional, Mus musculus. In outline:
as §2

For data set [7], the system named is P388. As to the kind of experiment: Compound was tested for antitumor activity in P-388 lymphocytic leukemia system. at 400 mg/kg dose levels per injection; Toxic. Type of data set: functional, organism-based. Set-up: dose 400 mg/kg. The following applies: Mus musculus. In outline:
as §4

Data set [8] relates to P388. Briefly: Compound was tested for antitumor activity in P-388 lymphocytic leukemia system at 400 mg/kg dose levels per injection; 6/6. It counts as functional, Mus musculus. An outline of the steps: as §2
Data set [9] relates to P388. Briefly: Antitumor activity in P-388 lymphocytic leukemia system and the difference in body weight calculated at 100 mg/kg dose levels per injection. It counts as functional, Mus musculus.
Data set [10] has as its system P388. As to the kind of experiment: Compound was tested for antitumor activity in P-388 lymphocytic leukemia system at 25 mg/kg dose levels per injection. Type of data set: functional, Mus musculus. In outline: as §4
The subject of data set [11] is P388. The data set is described as §5. It counts as functional, Mus musculus. An outline of the steps:
as §4
This is another data set of the same source.

For data set [12], the system named is P388. Briefly: Antitumor activity in P-388 lymphocytic leukemia system and the difference in body weight was calculated at 200 mg/kg dose levels per injection. It counts as functional, Mus musculus.
Data set [13] relates to P388. The data set is described as §1. Type of data set: functional, Mus musculus. Conditions: 200 mg/kg. An outline of the steps: as §4
The nature of data set [14]: Solubility was determined; INS= less than 0.1. It counts as physicochemical.
Data set [15] relates to P388. Briefly: Antitumor activity in P-388 lymphocytic leukemia system and the difference in body weight was calculated at 50 mg/kg dose levels per injection. Type of data set: functional, Mus musculus.
For data set [16], the system named is P388. Briefly: Antitumor activity in P-388 lymphocytic leukemia system at 25 mg/kg dose levels per injection. Type of data set: functional, Mus musculus. An outline of the steps: as §2
For data set [17], the system named is P388. Briefly: Compound was tested for antitumor activity in P-388 lymphocytic leukemia system. at 400 mg/kg dose levels per injection. Type of data set: functional, Mus musculus. In outline:
as §4

The test system of data set [18] is P388. Briefly: Compound was tested for antitumor activity in P-388 lymphocytic leukemia system at 400 mg/kg dose levels per injection; 5/6. Type of data set: functional, Mus musculus. In outline: as §2
Data set [19] concerns P388. Briefly: Antitumor activity in P-388 lymphocytic leukemia system and the difference in body weight was calculated at 25 mg/kg dose levels per injection. It counts as functional, Mus musculus.
Data set [20] relates to P388. Briefly: Compound was tested for antitumor activity in P-388 lymphocytic leukemia system at 100 mg/kg dose levels per injection; 5/5. It counts as functional, Mus musculus. In outline: as §2
The subject of data set [21] is P388. Briefly: Compound was tested for antitumor activity in P-388 lymphocytic leukemia system at 400 mg/kg dose levels per injection; 5/5. Type of data set: functional, Mus musculus. In outline: as §2
Data set [22] relates to P388. Briefly: Compound was tested for antitumor activity in P-388 lymphocytic leukemia system at 200 mg/kg dose levels per injection; 5/5. Type of data set: functional, Mus musculus. An outline of the steps:
as §2

In data set [23] the test system is P388. As to the kind of experiment: Compound was tested for antitumor activity in P-388 lymphocytic leukemia system 25 mg/kg dose levels per injection. Type of data set: functional, Mus musculus. An outline of the steps:
as §4

Data set [24] has as its system P388. Briefly: Compound was tested for antitumor activity in P-388 lymphocytic leukemia system at 50 mg/kg dose levels per injection; 5/5. It counts as functional, Mus musculus. An outline of the steps: as §2
The subject of data set [25] is P388. Briefly: Compound was tested for antitumor activity in P-388 lymphocytic leukemia system at 50 mg/kg dose levels per injection;6/6. Type of data set: functional, Mus musculus. An outline of the steps:
as §2

Data set [26] in a line: Solubility was determined. Type of data set: physicochemical.
For data set [27], the system named is P388. Briefly: Compound was tested for antitumor activity in P-388 lymphocytic leukemia system at 200 mg/kg dose levels per injection; 5/6. Type of data set: functional, Mus musculus. In outline:
as §2

Data set [28] has as its system P388. As to the kind of experiment: Compound was tested for antitumor activity in P-388 lymphocytic leukemia system. at 200 mg/kg dose levels per injection; Toxic. It counts as functional, organism-based. The arrangement: dose 200 mg/kg. The following applies: Mus musculus. In outline: as §4
For data set [29], the system named is P388. As to the kind of experiment: Antitumor activity in P-388 lymphocytic leukemia system at 25 mg/kg dose levels per injection. Type of data set: functional, Mus musculus. In outline:
as §4

Several values for one entry are separate records, joined by “and”; a condition that tells them apart may be missing. Equal values may be shown once.

Broadly, the T/C is the result in the treated group divided by that in the control group, in per cent.

On to `O=C1C2C3C=CC(C2C(=O)N1CN1CCSCC1)C1C2C(=O)N(CN4CCSCC4)C(=O)C2C31` (configuration not stated), for which the Weight difference in [1] was -1.3 g; in [5] it was -5.7 g; in data set [9] (100 mg/kg), -2.9 g and -2.1 g; in data set [12] (200 mg/kg) it was -5.1 g and -5.2 g; in data set [15] (50 mg/kg), -1.4 g and -2.1 g. The “Survivors at day 4” value in [2], in data set [4], in data set [6], in data set [8] and in data set [16] was 6 each time. Further, the T/C in data set [3] (50 mg/kg) is 166% and 121%; in data set [7] it was “Toxic”; in [10], 99%; in data set [11] (100 mg/kg), 148% and 165%; in data set [13], 166% and 194%. For the same molecule, in [14], the Solubility entry is reported as “Insoluble”.

Take `CCN(CC)CN1C(=O)C2C3C=CC(C2C1=O)C1C2C(=O)N(CN(CC)CC)C(=O)C2C31` (configuration not stated): the “Survivors at day 4” value in data set [2] came out at 6; in [4] it was 6; in data set [6], 6; in data set [18] it was 5; in data set [16] it was 6. The T/C was 111% and 102% in data set [3] (50 mg/kg); 111% in data set [17]; 103% in [10]; 117% and 116% in data set [11] (100 mg/kg); 139% and 125% in [13]. The Weight difference is -0.9 g in [5]; -0.8 g and -0.4 g in data set [9] (100 mg/kg); -0.7 g and -0.6 g in [12] (200 mg/kg); 0 g in [19]; -1 g and -0.5 g in data set [15] (50 mg/kg). Moreover, in data set [14], the Solubility result is listed as “Insoluble”.

In the case of `CC(=O)OCN1C(=O)C2C3C=CC(C2C1=O)C1C2C(=O)N(COC(C)=O)C(=O)C2C31` (configuration not stated), the “Survivors at day 4” value in data set [2] is 6; in data set [4] it was 6; in data set [20] it was 5; in data set [21], 5; in data set [6], 6; in data set [22], 5. Further, the “Survivors at day 4” value is recorded as 6 in data set [16] and 5 in data set [24]. The T/C in data set [3] (50 mg/kg) was 140% and 115%; in data set [17], 208%; in [10] it was 117%; in data set [11] (100 mg/kg) it was 118% and 155%; in data set [13], 180% and 133%. The Weight difference in [5] is -2.2 g; in data set [23] it was -0.1 g; in data set [15] (50 mg/kg) it was -0.4 g and -0.7 g. Besides, the Solubility result in data set [14] is listed as “Insoluble”.

In the case of `O=C1C2C3CCC(C2C(=O)N1CO)C1C2C(=O)N(CO)C(=O)C2C31` (configuration not stated), the T/C in data set [3] is 145%; in data set [11] it was 205%; in data set [28] it was “Toxic”; in [29], 102%. Moreover, the “Survivors at day 4” value in data set [25] came out at 6; in [6], 6; in [27], 5; in data set [16], 6. In [26], this molecule returned a Solubility of 1%. The Weight difference in data set [9] is given as -3.3 g; in data set [12] it was -4.7 g; in data set [19], 0.1 g; in data set [15], -1.8 g.

The record behind these values is ChEMBL document CHEMBL1123476, “Synthesis of congeners and prodrugs of the benzene maleimide photoadduct mitindomide as potential antitumor agents. 2” (J Med Chem, 1986).
